Two compounds from PMC7113734 (Antiviral Research, 2016) can be followed below.

Several values for one entry are separate records, joined by “and”; a condition that tells them apart may be missing. Identical values can stand only once. Entries after “also recorded” stand apart in the source; their conditions may differ.

One data set deals with SARS corona virus. In words: organism not typed. In kind it is cell-based.
Data set [1] has as its system Venezuelan equine encephalitis virus. Format: cell-based.
The subject of the next data set is rift valley fever virus. In words: microbe, parasite or virus in culture. In kind it is cell-based.
Data set [2] relates to respiratory syncytial virus. In words: DMID antiviral screening, RSV. In kind it is cell-based.
A further data set relates to tacaribe virus. In words: microbe, parasite or virus in culture. The conditions noted are these: Mammarenavirus tacaribeense. In kind it is cell-based.
Data set [3] can be described thus: Fourteen-day repeat dose toxicity study. In kind it is in vivo, Sprague-Dawley rats. The conditions noted are these: rats. In outline: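 Thirty-two Sprague-Dawley rats in four groups of 8, alongside a control article. Daily oral gavage for 14 days at 500, 1000 or 2000 mg/kg, given as suspension in 2% CMC-Na in water. Per group, 4 main animals necropsied Day 15 and 4 recovery animals Day 29. Blood for clinical pathology taken before sacrifice. Endpoints: clinical observations, body weight, food consumption, clinical chemistry, hematology, coagulation, urinalysis, organ weights, gross and microscopic pathology.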

In a further data set the test system is HIVIIIB. Nature of the data set: Virucidal assay. In kind it is cell-based, HIV-1. The conditions noted are these: virions treated 20 min, washed, CEM-SS cells. In outline:
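Test compound incubated with undiluted HIV-1 IIIB for 20 min at 37 °C. Virus pelleted at 13,800 rpm, 4 °C, 90 min, then washed five times with culture medium. Pellet resuspended in RPMI to the predetermined titer of untreated virus and used to infect CEM-SS cells for 6 days at 37 °C/5% CO2. Infectivity read by XTT cell viability.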

A short description of data set [4]: Maximum tolerated dose, single oral administration. In kind it is in vivo, Sprague-Dawley rats. Conditions: single oral 750, 1000, 1500, 2000 mg/kg; rats. The essentials: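 Single oral gavage in Sprague-Dawley rats, 8 per group (4 female, 4 male). Doses of 750, 1000, 1500 or 2000 mg/kg given in 5% DMSO/70% PEG400 in water, or 2000 mg/kg in 2% CMC-Na in water. Dose volume 10 mL/kg, or 20 mL/kg at 2000 mg/kg. Four-day observation after dosing: cageside and clinical signs, body weight, food consumption.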

The EC50 is the concentration giving half of the maximal effect. As for `NC(=O)CCNC(=O)c1ccccc1S` [MDH-1-38, N-(3-amino-3-oxopropyl)-2-mercaptobenzamide], the EC50 in the data set with SARS corona virus, in the data set on rift valley fever virus and with tacaribe virus was about 20 µM each time. The antiviral activity entry in data set [1] and in data set [2] was “failed to show any activity” throughout.
With `CCCC(=O)OCSc1ccccc1C(=O)NCCC(N)=O` [NS1040, ((2-((3-amino-3-oxopropyl)carbamoyl)phenyl)thio)methyl butyrate], the “urine observation in repeat dose study” value in data set [3] (at the higher doses) was “cloudy urine samples were noted for some of the rats”. For the same compound, the “toxicity in repeat dose study” value in data set [3] (oral 500, 1000, 2000 mg/kg for 14 consecutive days) is reported as “no toxicity observed; also recorded: non-toxic”. Besides, the “concentration reducing infectivity of HIV virions (virucidal)” value in the data set with HIVIIIB was 50 µM and > 50 µM. Also, the “toxicity in MTD study” value in data set [4] is on record as “did not exhibit any toxicity at any dose”.
